# From ChEMBL document CHEMBL1133173, “Isoxazolines as potent antagonists of the integrin alpha(v)beta(3)” (J Med Chem, 2000)
# Biological target: Integrin alpha-V/beta-3 (Homo sapiens, UniProt P05106+P06756)
# Test: Inhibition of vitronectin receptor (alpha V beta 3), expressed on human 293 cells, binding to immobilized fibrinogen
# Type: cell-based, HEK293
# Outline: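 Human 293 cells stably transfected with human β3 plus a lacZ reporter (293β3z clone). Cells at 10⁶ viable cells/mL in MCDB131/20 mM HEPES pH 7.0 with 0.2% DMSO are preincubated with compound for 15 min at 37 °C. They are then added at 10⁵ cells/well to glycine-purified human fibrinogen-coated, BSA-blocked wells for 1 h at 37 °C, 5% CO₂. Adherent cells are lysed and β-galactosidase is read by chemiluminescence against a purified enzyme standard curve. Nonspecific binding is defined with 1 μM of a reference antagonist.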
# Integrin alpha-V/beta-3, sequence (P05106 27-788 limits assumed): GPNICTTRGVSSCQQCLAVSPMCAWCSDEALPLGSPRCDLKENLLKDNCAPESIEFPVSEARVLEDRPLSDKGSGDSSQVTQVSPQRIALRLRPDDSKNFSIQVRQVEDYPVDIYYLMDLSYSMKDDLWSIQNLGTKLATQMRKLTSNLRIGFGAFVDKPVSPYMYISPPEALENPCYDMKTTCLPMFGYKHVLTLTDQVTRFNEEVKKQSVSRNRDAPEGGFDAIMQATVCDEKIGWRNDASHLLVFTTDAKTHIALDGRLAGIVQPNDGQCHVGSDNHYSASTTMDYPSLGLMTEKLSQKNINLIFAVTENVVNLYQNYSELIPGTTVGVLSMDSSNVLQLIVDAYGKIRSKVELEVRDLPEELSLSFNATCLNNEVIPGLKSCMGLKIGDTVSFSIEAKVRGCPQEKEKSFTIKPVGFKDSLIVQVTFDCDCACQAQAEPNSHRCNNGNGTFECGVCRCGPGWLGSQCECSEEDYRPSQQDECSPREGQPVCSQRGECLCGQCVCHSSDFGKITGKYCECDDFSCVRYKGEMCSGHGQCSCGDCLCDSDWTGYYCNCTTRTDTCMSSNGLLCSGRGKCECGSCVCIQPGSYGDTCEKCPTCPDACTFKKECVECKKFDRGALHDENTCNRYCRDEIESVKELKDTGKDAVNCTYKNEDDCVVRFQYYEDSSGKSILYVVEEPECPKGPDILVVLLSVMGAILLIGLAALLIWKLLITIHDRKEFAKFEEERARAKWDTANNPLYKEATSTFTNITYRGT
# Integrin alpha-V/beta-3, sequence (P06756 31-889 limits assumed): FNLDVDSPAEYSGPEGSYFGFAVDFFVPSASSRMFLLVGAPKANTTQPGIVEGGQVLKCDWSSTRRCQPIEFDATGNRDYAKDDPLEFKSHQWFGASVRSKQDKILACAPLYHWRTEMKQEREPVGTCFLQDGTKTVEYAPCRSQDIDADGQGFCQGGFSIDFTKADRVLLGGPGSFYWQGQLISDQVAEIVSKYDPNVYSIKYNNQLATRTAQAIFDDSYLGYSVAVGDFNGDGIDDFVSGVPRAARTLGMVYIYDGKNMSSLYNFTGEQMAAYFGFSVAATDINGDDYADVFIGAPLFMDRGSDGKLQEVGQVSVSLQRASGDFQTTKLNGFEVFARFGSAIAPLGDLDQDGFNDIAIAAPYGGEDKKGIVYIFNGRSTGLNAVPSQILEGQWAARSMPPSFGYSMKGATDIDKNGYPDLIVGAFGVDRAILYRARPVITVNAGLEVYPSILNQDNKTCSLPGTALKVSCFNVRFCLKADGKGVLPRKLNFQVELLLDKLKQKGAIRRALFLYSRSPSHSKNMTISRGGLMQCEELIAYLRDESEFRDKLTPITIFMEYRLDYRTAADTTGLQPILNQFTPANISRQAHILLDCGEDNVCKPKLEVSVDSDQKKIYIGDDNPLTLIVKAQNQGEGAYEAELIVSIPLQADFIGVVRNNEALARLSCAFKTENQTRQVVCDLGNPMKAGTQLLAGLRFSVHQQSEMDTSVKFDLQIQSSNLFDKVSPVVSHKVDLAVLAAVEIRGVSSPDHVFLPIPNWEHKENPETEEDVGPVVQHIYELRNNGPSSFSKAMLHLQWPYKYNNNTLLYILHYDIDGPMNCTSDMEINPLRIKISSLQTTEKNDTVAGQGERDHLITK
# Integrin alpha-V/beta-3, sequence (P06756 891-1048 limits assumed): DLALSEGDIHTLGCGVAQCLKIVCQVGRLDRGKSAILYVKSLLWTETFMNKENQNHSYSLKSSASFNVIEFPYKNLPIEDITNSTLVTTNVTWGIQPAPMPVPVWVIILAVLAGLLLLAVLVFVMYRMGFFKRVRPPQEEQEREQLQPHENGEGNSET
row,SMILES,IC50
1,Cc1cc(C)c(S(=O)(=O)N[C@@H](CNC(=O)C2=NOC(CCCCN=C(N)N)C2)C(=O)O)c(C)c1 (stereo not given in full),169 nM
2,Cc1cc(C)c(S(=O)(=O)N[C@@H](CNC(=O)C2=NOC(CCCCNC3=NCCN3)C2)C(=O)O)c(C)c1 (stereo not given in full),62 nM
3,Cc1noc(C)c1S(=O)(=O)N[C@@H](CNC(=O)C1=NOC(CCCCNc2ncc[nH]2)C1)C(=O)O (stereo not given in full),73 nM
4,Cc1cc(C)c(S(=O)(=O)N[C@@H](CNC(=O)C2=NOC(CCNc3ncc[nH]3)C2)C(=O)O)c(C)c1 (stereo not given in full),106 nM
5,N=C(N)c1ccc(C2=NO[C@@H](CC(=O)NCCC(=O)O)C2)cc1,> 100000 nM
6,Cc1cc(C)c(S(=O)(=O)N[C@@H](CNC(=O)C2=NOC(CCCC(=O)Nc3ncc[nH]3)C2)C(=O)O)c(C)c1 (stereo not given in full),31 nM
7,Cc1cc(C)c(S(=O)(=O)N[C@@H](CNC(=O)C2=NOC(CCCCNc3ncc[nH]3)C2)C(=O)O)c(C)c1 (stereo not given in full),15 nM
8,Cc1cc(C)c(S(=O)(=O)N[C@@H](CNC(=O)C2=NOC(CCCCNc3cc4ccccc4cn3)C2)C(=O)O)c(C)c1 (stereo not given in full),> 1000 nM
9,Cc1cc(C)c(S(=O)(=O)N[C@@H](CNC(=O)C2=NOC(CCCc3cccc(N)n3)C2)C(=O)O)c(C)c1 (stereo not given in full),26 nM
10,Cc1cc(C)c(S(=O)(=O)N[C@@H](CNC(=O)C2=NOC(CCCc3c[nH]c(N)n3)C2)C(=O)O)c(C)c1 (stereo not given in full),46 nM
11,Cc1cc(C)c(S(=O)(=O)N[C@@H](CNC(=O)C2=NOC(CCNC(=O)Nc3ncc[nH]3)C2)C(=O)O)c(C)c1 (stereo not given in full),34 nM
12,Cc1cc(C)c(S(=O)(=O)N[C@@H](CNC(=O)C2=NOC(CCCCNc3nccc4ccccc34)C2)C(=O)O)c(C)c1 (stereo not given in full),> 1000 nM
13,O=C(NC[C@H](NS(=O)(=O)c1c(Cl)cccc1Cl)C(=O)O)C1=NOC(CCCCNc2ncc[nH]2)C1 (stereo not given in full),18 nM
14,Cc1cc(C)c(S(=O)(=O)N[C@@H](CNC(=O)C2=NOC(CCCCNS(N)(=O)=O)C2)C(=O)O)c(C)c1 (stereo not given in full),> 1000 nM
15,Cc1cccc(Cl)c1S(=O)(=O)N[C@@H](CNC(=O)C1=NOC(CCCCNc2ncc[nH]2)C1)C(=O)O (stereo not given in full),7.1 nM
16,Cc1cc(C)c(S(=O)(=O)N[C@H](CNC(=O)C2=NOC(CCCCNc3ncc[nH]3)C2)C(=O)O)c(C)c1 (stereo not given in full),2800 nM
17,N[C@@H](CNC(=O)C1=NOC(CCCCNc2ncc[nH]2)C1)C(=O)O (stereo not given in full),> 1000 nM
18,Cc1cc(C)c(S(=O)(=O)N[C@@H](CNC(=O)C2=NOC(CCCCNC(N)=O)C2)C(=O)O)c(C)c1 (stereo not given in full),> 1000 nM

# The next lines start with the values.
row,IC50,SMILES
1,44 nM,Cc1cc(-c2ccccc2)cc(C)c1S(=O)(=O)N[C@@H](CNC(=O)C1=NOC(CCCCNc2ccccn2)C1)C(=O)O (stereo not given in full)
2,240 nM,O=C(NC[C@H](NS(=O)(=O)c1ccc(-c2ccccc2)cc1)C(=O)O)C1=NOC(CCCCNc2ncc[nH]2)C1 (stereo not given in full)
3,170 nM,CC(C)c1ccc(S(=O)(=O)N[C@@H](CNC(=O)C2=NOC(CCCCNc3ccccn3)C2)C(=O)O)cc1 (stereo not given in full)
4,130 nM,CN([C@@H](CNC(=O)C1=NOC(CCCCNc2ccccn2)C1)C(=O)O)S(=O)(=O)c1ccc(-c2ccccc2)cc1 (stereo not given in full)
5,160 nM,O=C(NC[C@H](NS(=O)(=O)c1cccc2ccccc12)C(=O)O)C1=NOC(CCCCNc2ccccn2)C1 (stereo not given in full)
6,54 nM,Cc1cc(C)c(S(=O)(=O)N[C@@H](CNC(=O)C2=NOC(CCCCNc3ccccn3)C2)C(=O)O)c(C)c1 (stereo not given in full)
7,4.6 nM,O=C(NC[C@H](NS(=O)(=O)c1c(Cl)cc(-c2ccccc2)cc1Cl)C(=O)O)C1=NOC(CCCCNc2ncc[nH]2)C1 (stereo not given in full)
8,10.6 nM,O=C(NC[C@H](NS(=O)(=O)c1ccccc1)C(=O)O)C1=NOC(CCCCNc2ncc[nH]2)C1 (stereo in doubt; 3cc)
9,81 nM,O=C(NC[C@H](NS(=O)(=O)c1ccccc1)C(=O)O)C1=NOC(CCCCNc2ccccn2)C1 (stereo not given in full)
10,51 nM,O=C(NC[C@H](NS(=O)(=O)c1cccc2ccccc12)C(=O)O)C1=NOC(CCCCNc2ncc[nH]2)C1 (stereo not given in full)
11,8.8 nM,Cc1cc(-c2ccccc2)cc(C)c1S(=O)(=O)N[C@@H](CNC(=O)C1=NOC(CCCCNc2ncc[nH]2)C1)C(=O)O (stereo not given in full)
12,66 nM,O=C(NC[C@H](NS(=O)(=O)c1ccccc1)C(=O)O)C1=NOC(CCCCNc2ncc[nH]2)C1 (stereo in doubt; 3q)
